Data as given in ChEMBL document CHEMBL4118259, “Synthesis of sulfadiazinyl acyl/aryl thiourea derivatives as calf intestinal alkaline phosphatase inhibitors, pharmacokinetic properties, lead optimization, Lineweaver-Burk plot evaluation and binding analysis” (Bioorg Med Chem, 2018).

What was measured:
Settings in all cases: Bos taurus
[1] = compound: O=C(NC(=S)Nc1ccc(S(=O)(=O)Nc2ncccn2)cc1)c1ccc(Cl)cc1; assay: Mixed-type inhibition of calf intestinal alkaline phosphatase assessed as substrate Km at 0.015 uM using varying levels of p-NPP as substrate by Lineweaver-Burk plot analysis (reference value: 0.833 mM)
How it was run: (§1)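 Same CIALP buffer and enzyme system with inhibitor at 0.0, 0.015 and 0.3 µM and p-NPP at 10, 5, 2.5, 1.25 and 0.625 mM. Initial velocities were read every minute over the first 10 min after enzyme addition. Inhibition type came from Lineweaver-Burk plots of 1/V vs 1/[S]. Ki came from secondary plots of slope vs inhibitor concentration, Ki′ from intercept vs concentration.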

[2] = compound: O=C(NC(=S)Nc1ccc(S(=O)(=O)Nc2ncccn2)cc1)c1ccc(Cl)cc1; assay: Mixed-type inhibition of calf intestinal alkaline phosphatase assessed as substrate Vmax at 0.015 uM using varying levels of p-NPP as substrate measured every minute for 10 mins by Lineweaver-Burk plot analysis (reference value: 1.2 10^-5deltaA/s); how it was run: as §1
[3] = compound: O=C(NC(=S)Nc1ccc(S(=O)(=O)Nc2ncccn2)cc1)c1ccc(Cl)cc1; assay: Mixed-type inhibition of calf intestinal alkaline phosphatase assessed as substrate Vmax at 0.3 uM using varying levels of p-NPP as substrate measured every minute for 10 mins by Lineweaver-Burk plot analysis (reference value: 1.2 10^-5deltaA/s); how it was run: as §1
[4] = compound: O=C(NC(=S)Nc1ccc(S(=O)(=O)Nc2ncccn2)cc1)c1ccc(Cl)cc1; assay: Mixed-type inhibition of calf intestinal alkaline phosphatase assessed as substrate Km at 0.3 uM using varying levels of p-NPP as substrate by Lineweaver-Burk plot analysis (reference value: 0.833 mM); how it was run: as §1

B1: Intestinal-type alkaline phosphatase (Bos taurus), P19111 (protein)
chain: MQGACVLLLLGLHLQLSLGLVPVEEEDPAFWNRQAAQALDVAKKLQPIQTAAKNVILFLGDGMGVPTVTATRILKGQMNGKLGPETPLAMDQFPYVALSKTYNVDRQVPDSAGTATAYLCGVKGNYRTIGVSAAARYNQCKTTRGNEVTSVMNRAKKAGKSVGVVTTTRVQHASPAGAYAHTVNRNWYSDADLPADAQMNGCQDIAAQLVNNMDIDVILGGGRKYMFPVGTPDPEYPDDASVNGVRKRKQNLVQAWQAKHQGAQYVWNRTALLQAADDSSVTHLMGLFEPADMKYNVQQDHTKDPTLQEMTEVALRVVSRNPRGFYLFVEGGRIDHGHHDDKAYMALTEAGMFDNAIAKANELTSELDTLILVTADHSHVFSFGGYTLRGTSIFGLAPSKALDSKSYTSILYGNGPGYALGGGSRPDVNDSTSEDPSYQQQAAVPQASETHGGEDVAVFARGPQAHLVHGVEEETFVAHIMAFAGCVEPYTDCNLPAPTTATSIPDAAHLAASPPPLALLAGAMLLLLAPTLY
- Km [1]: 1330 µM
- Vmax (10'-6deltaA/s) [2]: 8
- Vmax (10'-5deltaA/s) [3]: 4.9
- Km [4]: 2000 µM
